Results taken from ChEMBL document CHEMBL1133729, “Design, synthesis, and structure-activity relationships of phthalimide-phenylpiperazines: a novel series of potent and selective alpha(1)(a)-adrenergic receptor antagonists” (J Med Chem, 2000).

What was measured:
[1] = target: T1, Alpha-1A adrenergic receptor (Homo sapiens, UniProt P35348); assay: Binding affinity towards cloned human alpha-1A adrenergic receptor was determined using [125]-HEAT as radioligand
T1 sequence (P35348 whole entry): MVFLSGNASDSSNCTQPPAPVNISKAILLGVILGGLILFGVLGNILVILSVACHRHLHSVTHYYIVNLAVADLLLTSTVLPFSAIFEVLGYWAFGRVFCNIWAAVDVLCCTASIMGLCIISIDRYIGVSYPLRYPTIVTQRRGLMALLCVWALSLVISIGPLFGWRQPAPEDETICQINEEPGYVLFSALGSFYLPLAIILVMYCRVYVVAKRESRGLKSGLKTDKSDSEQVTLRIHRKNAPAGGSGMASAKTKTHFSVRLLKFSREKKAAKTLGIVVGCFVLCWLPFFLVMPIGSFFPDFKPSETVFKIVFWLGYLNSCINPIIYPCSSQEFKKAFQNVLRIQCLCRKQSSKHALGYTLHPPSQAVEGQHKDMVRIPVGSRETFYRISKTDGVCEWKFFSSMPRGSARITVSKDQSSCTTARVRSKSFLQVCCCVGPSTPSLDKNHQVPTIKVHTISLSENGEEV

[2] = target: Histamine H1 receptor (Cavia porcellus) (UniProt P31389); assay: Compound at 1 uM was tested for the inhibition of radioligand [3H]pyrilamine binding to central histamine H1 receptor in guinea pig brain
Histamine H1 receptor (Cavia porcellus), sequence (P31389 whole entry): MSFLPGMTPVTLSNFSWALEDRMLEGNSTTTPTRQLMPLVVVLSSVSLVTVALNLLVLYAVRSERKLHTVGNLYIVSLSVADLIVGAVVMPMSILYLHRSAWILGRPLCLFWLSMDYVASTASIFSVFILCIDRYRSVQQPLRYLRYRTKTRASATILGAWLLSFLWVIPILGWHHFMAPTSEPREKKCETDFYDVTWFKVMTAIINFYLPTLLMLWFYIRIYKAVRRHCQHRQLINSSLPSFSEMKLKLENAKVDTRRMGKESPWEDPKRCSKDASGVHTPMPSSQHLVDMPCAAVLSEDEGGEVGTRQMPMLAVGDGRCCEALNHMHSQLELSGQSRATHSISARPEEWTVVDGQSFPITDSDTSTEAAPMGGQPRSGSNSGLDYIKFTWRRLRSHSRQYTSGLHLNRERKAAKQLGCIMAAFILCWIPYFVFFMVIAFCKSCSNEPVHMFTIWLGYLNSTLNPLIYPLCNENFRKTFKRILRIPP
Outline: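 Central H1 from guinea pig brain membranes; [3H]pyrilamine 25 °C for 60 min, pH 7.4 Tris-HCl/NaCl/EDTA buffer; 1 μM pyrilamine for nonspecific binding. Percent inhibition by compound at 1 μM, duplicate; filtered, scintillation counted.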

[3] = target: Serotonin 1 (5-HT1) receptor (Rattus norvegicus) (UniProt P28564+P30940+P19327+P28565); assay: Compound at 1 uM was tested for the inhibition of radioligand [3H]5-HT binding to 5-hydroxytryptamine 1 receptor in rat cerebral cortex; type: tissue-based
Outline: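 Rat cerebral cortex membranes; [3H]5-HT, 10 min at 37 °C, Tris-HCl/NaCl/EDTA buffer pH 7.4; 10 μM 5-HT for nonspecific binding. Filtered, washed three to four times, scintillation counted. Percent inhibition at 1 μM test compound, in duplicate.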

[4] = target: T2, Alpha-2A adrenergic receptor (Homo sapiens) (UniProt P08913); assay: Compound at 1 uM was tested for the inhibition of radioligand [3H]MK-912 binding to recombinant human alpha-2A adrenergic receptor
T2 sequence (whole entry): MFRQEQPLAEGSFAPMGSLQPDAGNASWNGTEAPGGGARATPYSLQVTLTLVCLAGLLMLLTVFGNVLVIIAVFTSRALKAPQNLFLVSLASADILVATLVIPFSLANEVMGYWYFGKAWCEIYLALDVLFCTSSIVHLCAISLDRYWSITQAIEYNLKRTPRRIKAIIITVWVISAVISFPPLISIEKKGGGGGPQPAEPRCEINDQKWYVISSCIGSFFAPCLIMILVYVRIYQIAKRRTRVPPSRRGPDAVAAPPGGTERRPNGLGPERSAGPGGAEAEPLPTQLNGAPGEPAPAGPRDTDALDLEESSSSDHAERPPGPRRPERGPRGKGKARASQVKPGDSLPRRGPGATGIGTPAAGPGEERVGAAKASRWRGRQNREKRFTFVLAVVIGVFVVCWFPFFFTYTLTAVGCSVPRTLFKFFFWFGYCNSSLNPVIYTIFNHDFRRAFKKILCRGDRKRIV
Outline: (§1)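 Recombinant human α2a or α2c receptors in CHO cell membranes; [3H]MK912, 60 min at 25 °C in 50 mM Tris-HCl, 150 mM NaCl, 5 mM EDTA, pH 7.4; WB4101 (10 μM) for nonspecific binding. Percent inhibition at 1 μM in duplicate; filtration, scintillation counting.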

[5] = target: T3, Alpha-2C adrenergic receptor (Homo sapiens) (UniProt P18825); assay: Compound at 1 uM was tested for the inhibition of radioligand [3H]MK-912 binding to recombinant human alpha-2C adrenergic receptor; outline: as §1
T3 sequence (whole entry): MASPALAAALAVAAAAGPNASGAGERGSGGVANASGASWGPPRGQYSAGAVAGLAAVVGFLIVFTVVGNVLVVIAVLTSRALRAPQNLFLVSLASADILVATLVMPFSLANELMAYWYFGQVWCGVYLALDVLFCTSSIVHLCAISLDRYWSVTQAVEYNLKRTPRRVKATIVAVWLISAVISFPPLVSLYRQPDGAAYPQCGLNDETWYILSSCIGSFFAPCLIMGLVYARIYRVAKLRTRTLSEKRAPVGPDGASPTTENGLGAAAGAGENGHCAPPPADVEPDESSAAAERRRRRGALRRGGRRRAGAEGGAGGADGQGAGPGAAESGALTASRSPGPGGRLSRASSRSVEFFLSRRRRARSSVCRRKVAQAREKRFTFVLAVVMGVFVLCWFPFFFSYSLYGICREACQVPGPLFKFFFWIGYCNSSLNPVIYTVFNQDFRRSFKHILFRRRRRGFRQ

[6] = target: D(2) dopamine receptor (Homo sapiens, UniProt P14416); assay: Compound at 1 uM was tested for the inhibition of radioligand [3H]spiperone binding to recombinant human Dopamine receptor D2S
D(2) dopamine receptor, sequence (P14416 whole entry): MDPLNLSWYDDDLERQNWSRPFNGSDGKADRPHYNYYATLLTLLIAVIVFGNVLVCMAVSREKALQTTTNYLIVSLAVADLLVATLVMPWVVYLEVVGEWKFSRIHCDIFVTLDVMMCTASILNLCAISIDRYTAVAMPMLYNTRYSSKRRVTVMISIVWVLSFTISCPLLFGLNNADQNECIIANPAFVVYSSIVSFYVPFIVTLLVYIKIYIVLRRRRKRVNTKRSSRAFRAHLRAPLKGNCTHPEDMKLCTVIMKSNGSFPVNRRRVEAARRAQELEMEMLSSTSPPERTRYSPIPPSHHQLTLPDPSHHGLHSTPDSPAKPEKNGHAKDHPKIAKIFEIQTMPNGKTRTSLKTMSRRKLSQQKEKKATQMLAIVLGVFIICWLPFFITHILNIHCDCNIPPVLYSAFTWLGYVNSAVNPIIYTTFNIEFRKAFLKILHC
Outline: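 Human D2S in CHO membranes; [3H]spiperone, 37 °C for 120 min in 50 mM Tris-HCl, 150 mM NaCl, 5 mM EDTA, pH 7.4; 10 μM haloperidol for nonspecific binding. Percent inhibition at 1 μM, duplicate; filtration, scintillation counting.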

Row | SMILES | Ki [1] [nM] | inhibition [2] [%] | inhibition [3] [%] | inhibition [4] [%] | inhibition [5] [%] | inhibition [6] [%]
1 | CC(C)Oc1ccccc1N1CCN(C[C@@H](O)CNC(=O)c2ccc3c(c2)C(=O)N(c2ccc(N(C)C)cc2)C3=O)CC1 | 0.33 | 88 | 66 | 18 | 11 | 71
2 | Cc1ccc(N2C(=O)c3ccc(C(=O)NCCCN4CCN(c5ccccc5OC(C)C)CC4)cc3C2=O)cc1 | 0.16 | 97 | 69 | 87 | 83 | 94
3 | Cc1ccc(N2C(=O)c3ccc(C(=O)NC[C@H](O)CN4CCN(c5ccccc5OC(C)C)CC4)cc3C2=O)cc1 | 0.29 | 93 | 64 | 19 | 14 | 70
4 | CC(C)Oc1ccccc1N1CCN(C[C@@H](O)CNC(=O)c2ccc3c(c2)C(=O)N(c2cccc(F)c2)C3=O)CC1 | 1.02 | 95 | 49 | 29 | 8 | 51
5 | CCOc1ccccc1OCCN[C@H](C)Cc1ccc(OC)c(S(N)(=O)=O)c1 [TAMSULOSIN] |  | 18 | 62 | 82 | 41 | 73
6 | CC(C)Oc1ccccc1N1CCN(CCCNC(=O)c2ccc3c(c2)C(=O)N(c2cccc(F)c2)C3=O)CC1 | 0.41 | 87 | 88 | 78 | 86 | 90
7 | COc1ccc(N2C(=O)c3ccc(C(=O)NCCCN4CCN(c5ccccc5OC(C)C)CC4)cc3C2=O)cc1 | 0.11 | 97 | 90 | 80 | 76 | 87
